Sampled rows, rich in hits. Any-hit rate of the full collection: about 1.7%.
PREPL inhibitor: human PREPL enzyme inhibition. Q4J6C6. recombinant PREPL, fluorescence polarization activity-based probe. inhibition, % at 5.96 µM. hit rate 0.68% among 320,000; in the data active = inhibition above about 43%;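 also: 0% = enzyme with DMSO and 100% = wells lacking enzyme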
EBNA-1 inh: blocks EBNA-1 binding to DNA | EBNA-1 DNA binding, fluorescence polarization | hit rate 0.34% among 300,000 | AID 1950 | inhibition, % at 14.8 µM; in the data active = inhibition above about 28%
UBC13 polyUb: human UBC13 polyubiquitination inhibition | UBC13 polyubiquitin chain formation, TR-FRET | inhibition, % at 20 µM | hit rate 0.47% among 330,000 | AID 485273; in the data active = inhibition above about 45%, passing the limit was not always enough; inconclusive = no clear call, values can overlap the other calls
Target sequence (P61088 whole entry, looked up): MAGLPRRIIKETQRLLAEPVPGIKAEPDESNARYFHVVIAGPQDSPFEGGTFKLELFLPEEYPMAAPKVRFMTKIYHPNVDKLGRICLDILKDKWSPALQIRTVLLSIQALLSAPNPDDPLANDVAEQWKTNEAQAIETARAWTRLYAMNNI
ZTA DNA inh: blocks Epstein-Barr virus ZTA, an EBNA-1 counter-screen; inhibition, % at 11 µM; hit rate 0.15% among 320,000; P03206; AID 2234; ZTA-DNA binding, fluorescence polarization; in the data active = inhibition above about 33%
Target sequence (P03206 whole entry, looked up): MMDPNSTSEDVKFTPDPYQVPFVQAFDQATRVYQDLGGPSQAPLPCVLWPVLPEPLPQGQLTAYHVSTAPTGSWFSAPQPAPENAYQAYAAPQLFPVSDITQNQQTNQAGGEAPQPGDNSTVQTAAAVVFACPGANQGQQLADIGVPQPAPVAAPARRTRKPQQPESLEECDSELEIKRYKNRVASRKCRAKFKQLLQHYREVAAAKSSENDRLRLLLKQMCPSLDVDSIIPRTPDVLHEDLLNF
Apaf1 inhib: inhibitors of human Apaf-1 apoptosome; inhibition, % at 20 µM; O14727; hit rate 0.71% among 330,000; reconstituted apoptosome caspase-3 activity, DEVD-Rh110 fluorescence; active = inhibition of at least 40% at 20 µM;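 also: plate controls were DMSO wells for no effect and DEVD-CHO caspase inhibitor wells for full effect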
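Material: biochemical Apaf-1 apoptosome reconstitution. Medium: Hepes buffer, pH 7.5. Also added: cytochrome c activation, bis-DEVD rhodamine 110 substrate. Timing: 30 min compound preincubation, 50 min activation, room temperature. Measured by: rhodamine 110 fluorescence at Ex 480/Em 540 nm.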
Casp3 UBC13 ctr: caspase-3 inhibition (UBC13 counter-screen); AID 488856; inhibition, % at 20 µM; Recombinant caspase-3, Caspase-Glo 3/7 luminescence, 60 min; hit rate 4% among 1,400; shares compounds with UBC13 polyUb;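 active = mean inhibition across replicates above about 26%, limit read from the data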;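 also: plate controls were DMSO with caspase-3 for no effect and DMSO wells lacking enzyme for full effect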
UBC13 conf: confirmation of human UBC13 polyubiquitin inhibitors | inhibition, % at 10 µM | UBC13 polyubiquitination, TR-FRET, biochemical | shares compounds with UBC13 polyUb | hit rate 68% among 1,400; in the data active = inhibition above about 45%; inconclusive = no clear call, values can overlap the other calls
* marks the source's active call; other numbers are inactive results; u = inconclusive; x = no result shown.

SMILES	PREPL inhibitor	EBNA-1 inh	UBC13 polyUb	ZTA DNA inh	Apaf1 inhib	Casp3 UBC13 ctr	UBC13 conf
C#CCOCCOCCOCCNc1nc(N2CCN(C(=O)CCCCCCCCCCNC(=O)[C@H](CCCCN)n3cc(CCCC(=O)O)nn3)CC2)nc(N2CCN(C(=O)CCCCCCCCCCNC(=O)[C@@H]([C@H](C)O)n3cc(C)nn3)CC2)n1	17.7	6.8	54.1*	5.5	28.7	-0.8	31.9
COc1cccc(Oc2cn[nH]c2-c2ccc(OC)cc2O)c1	-2.9	-11.8	38.2	-8.5	15.6	x	x
CCOc1ccc(-c2[nH]ncc2Oc2cccc(OC)c2)c(O)c1	8.8	-0.8	63.2*	5.4	12.3	3.3	60.5*
CCNC(=O)OCC12CC3CC(CC(C3)C1)C2	-5.4	-1.3	-11.7	-3.6	8.6	x	x
CCOc1ccc2nc(NC3=NC(C)(C)C=C(C)N3)nc(C)c2c1	15.6	-2.5	57.1*	0.3	33.5	1.8	63.7*
COc1ccc(C(=O)NC(=S)NNC(=O)c2ccc(NC(C)=O)cc2)cc1Br	-6.7	4.5	71.2*	17.0	5.7	0.9	103.6*
Cc1ccc(C(=O)NCCCNCCCN(C)C)cn1	-5.1	-16.4	51.6*	-20.1	-14.1	-3.5	35.2
CCOC(=O)c1c(C)c2c(n1C)CCC/C2=N\O	-1.1	5.7	78.6*	-3.3	-9.2	-2.0	93.8*
Cc1nc(N)sc1C(=O)N/N=C/c1c[nH]c2ccccc12	11.4	-4.5	79.2*	-2.5	-14.3	14.1	113.7*
COc1ccc(-c2sc3cc(OC)ccc3c2-c2ccc(OCCN3CCOCC3)cc2)cc1	x	x	x	x	30.7	x	x
Cc1ccc2[nH]c(O)c(N=NC(N)=S)c2c1	-8.4	0.7	79.2*	-1.4	9.1	-1.5	95.9*
COc1cc(/C=N\NC(=O)c2sc(N)nc2C)cc(OC)c1OC	1.8	1.2	104.9*	-1.7	-1.7	1.4	111.3*
CCC(=O)c1cc2c(C)cc(=O)oc2c(C)c1O	21.4	-4.1	45.4*	-3.5	0.0	-2.1	u
Cc1ccc(N(C(=O)c2snc(C(N)=O)c2N)C(C(=O)NC2CCCC2)c2ccc(C)o2)cc1 (stereo not given)	2.7	-1.7	64.3*	-10.2	21.0	-0.9	70.9*
N#Cc1nc(Cc2ccccc2)oc1NCc1cccnc1	16.3	5.5	11.2	-14.9	4.0	x	x
CCN1CCN(Cc2ccc(NC(=O)c3ccc(C)c(NC(=O)c4cccc(-c5cn[nH]c(=O)c5)c4)c3)cc2C(F)(F)F)CC1	-1.7	0.3	42.7	0.0	19.3	x	x
Cc1onc(-c2ccccc2)c1C(=O)Nc1cccc2nsnc12	5.3	1.7	49.0*	4.6	-4.0	0.6	44.8
O=C(Nc1ccc(F)cc1F)c1ccc2c(c1)[nH]c(=O)n2Cc1ccc(F)cc1	-14.4	9.2	0.9	-21.4	19.1	x	x
CC1=NN(c2ccc(Cl)c(C(=O)O)c2)C(=O)C1	4.7	12.2	12.0	11.6	7.6	x	x
COc1ccc(C(CCN2CCN(c3ccccc3)CC2)c2c(OC)cc(OC)c3c(-c4ccccc4)cc(=O)oc23)cc1 (stereo not given)	-2.6	8.5	-1.7	-3.4	16.5	x	x
NC(=O)CCCn1c(C(=O)c2cc(Cl)c(N)c(Cl)c2)c2ccc(C(F)(F)F)cc2[n+]1[O-]	5.7	-3.7	96.6*	-5.9	14.5	1.1	92.8*
COc1ccc(-n2c(CN3CCN(C)CC3)nc3ccc([N+](=O)[O-])cc3c2=O)c(OC)c1	24.8	-16.0	-7.8	-2.9	4.1	x	x
COc1ccc(NS(=O)(=O)c2cccc(C(=O)NCC(c3ccccc3)N(C)C)c2)cc1 (stereo not given)	1.2	-13.3	10.7	-11.6	21.6	x	x
CC(C)=CCc1c(O)cc(O)c2c(=O)c(O[C@@H]3O[C@@H](C)[C@H](O)[C@@H](O)[C@H]3O)c(-c3ccc(O)cc3)oc12	15.3	-7.9	86.1*	-2.2	9.8	-4.3	78.0*
CCN1CCN(CCCNC(=O)c2ccc3c(c2)NC(=O)/C(=C\c2cccc(C)c2)S3)CC1	7.0	7.7	55.3*	-5.8	36.3	-0.3	65.3*
COCCCN(C(=S)Nc1c(C)cc(C)cc1C)C(C)c1ccccn1 (stereo not given)	-8.1	-5.1	-2.3	0.7	6.6	x	x
Cc1ccc(C(=O)Nc2ccc(C(=O)N/N=C/c3cccnc3)cc2)cc1	5.1	-15.7	-6.1	15.6	10.4	x	x
CCOc1ccc(C(C(=O)NCC2CCCO2)N(C(=O)c2snc(C(N)=O)c2N)c2ccc3c(c2)OCCO3)cc1 (stereo not given)	-7.5	-7.9	68.8*	17.4	14.1	2.5	64.0*

High-throughput results (PubChem)
